# An excerpt weighted towards active compounds, which were near 3.1% of everything screened.
# core dimer inh: inhibitors of HCV core protein dimerization, primary screen, biochemical, TR-FRET, high-throughput; TR-FRET GST/Flag-core106 dimerization, 1536-well; inhibition, % at 5 µM; actives 0.33% (n = 300,000); AID 1899, 2009;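 active means inhibition above the mean of all tested compounds plus 3 SD, set per screening campaign, cut at about 45% in these data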
#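 Material: Tagged HCV core106 pair (GST and Flag) | Amount: GST-core106 13.5 nM, Flag-core106 17 nM | Medium: KF-containing HEPES buffer, pH 7.45, DTT, CHAPS, BSA | Reagent: Eu donor and XL665 acceptor anti-tag antibodies | Schedule: 4 h at 22.5 °C | Technique: Time-resolved FRET, ex 340 nm, em 617 and 671 nm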
# IMP-1 inh: IMP-1 metallo-beta-lactamase inhibitors, primary screen, biochemical, epi-absorbance readout, Pseudomonas aeruginosa enzyme; purified IMP-1, nitrocefin hydrolysis, epi-absorbance fluorescence; inhibition, % at 5.6 µM; actives 0.45% (n = 290,000);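 active means inhibition above the mean plus 3 SD of all compounds in the same screening run, cut at about 4.5% in these data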;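 further: 0% = IMP-1 with DMSO and 100% = DMSO wells lacking enzyme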
#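 system = purified recombinant IMP-1 beta-lactamase | amount = 0.2 nM IMP-1, as dispensed | medium = HEPES buffer pH 7.1 with ZnSO4 and Brij 35 | times = 25 °C, 15 min preincubation, 25 min reaction | detection = plate fluorescence quenching by hydrolysis product, ex 480/em 530 nm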
# VIM-2 inhibitor: VIM-2 metallo-beta-lactamase inhibitors, primary screen, biochemical, epi-absorbance readout, Pseudomonas aeruginosa enzyme. AID 1527, 2009. purified VIM-2, nitrocefin hydrolysis, epi-absorbance fluorescence. actives 0.89% (n = 290,000). inhibition, % at 5.6 µM;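 active means inhibition above the mean of all tested compounds plus 3 SD, cutoff set per screening run, cut at about 7.5% in these data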;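 further: red hydrolysis product quenches plate fluorescence so inhibitors raise well fluorescence; 0% = enzyme with DMSO and 100% = DMSO without enzyme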
# PHOSPHO1 block: PubChem AID 1565; Phosphoethanolamine/phosphocholine phosphatase (Homo sapiens), Q8TCT1; recombinant PHOSPHO1, absorbance phosphatase assay; inhibition, % at 13.3 µM; actives 1.1% (n = 290,000); in the data active means inhibition above about 60%
# Target sequence (Q8TCT1 whole entry, looked up): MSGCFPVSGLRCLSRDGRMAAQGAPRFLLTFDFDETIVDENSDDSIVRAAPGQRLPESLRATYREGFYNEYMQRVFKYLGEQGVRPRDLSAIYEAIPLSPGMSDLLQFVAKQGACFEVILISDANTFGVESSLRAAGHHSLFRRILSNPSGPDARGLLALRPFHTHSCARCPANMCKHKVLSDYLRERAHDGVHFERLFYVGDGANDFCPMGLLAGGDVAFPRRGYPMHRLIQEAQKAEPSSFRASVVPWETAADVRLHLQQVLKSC
# HCV NS3 hel inh: inhibitors of HCV NS3 helicase, primary screen, biochemical, Cy5 molecular beacon fluorescence. Hepatitis C virus NS3 helicase. NS3 helicase DNA unwinding. inhibition, % at 10.9 µM. actives 0.56% (n = 290,000). AID 1800, 2009;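 active means inhibition above the mean of all tested compounds plus 3 SD, set per campaign, cut at about 35% in these data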;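 further: 0% = DMSO wells and 100% = thioflavine S control wells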
#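 Material: hepatitis C virus NS3 helicase domain fragment enzyme; measured by: Cy5 fluorescence, 0 and 60 min reads; control set: DMSO and thioflavine S; incubation: 60 min unwinding reaction at 25 °C after ATP addition; read-out basis: % inhibition from 60/0 min fluorescence ratio, DMSO 0%, thioflavine S 100%; repeats: singlicate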
# UBC9 SUMO inh: inhibitors of in vitro SUMOylation cascade, primary screen, biochemical, HTRF, uHTS | SUMO-conjugating enzyme UBC9 (Homo sapiens), P63279 | HTRF SUMOylation assay, SAE1/SAE2 + UBC9 | inhibition, % at 35 µM | actives 0.36% (n = 290,000) | AID 2006, 2009; in the data active means inhibition above about 50%, passing the limit was not always enough
# Target sequence (P63279 whole entry, looked up): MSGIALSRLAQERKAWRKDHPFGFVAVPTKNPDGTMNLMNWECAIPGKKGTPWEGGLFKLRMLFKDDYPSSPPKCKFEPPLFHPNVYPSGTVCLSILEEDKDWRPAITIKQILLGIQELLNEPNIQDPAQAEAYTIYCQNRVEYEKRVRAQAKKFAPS
# NS3 helicase cf: HCV NS3 helicase inhibitors, retest, confirmation, biochemical, Cy5 molecular beacon fluorescence, triplicate; shares compounds with HCV NS3 hel inh; NS3 helicase DNA unwinding; inhibition, % at 10.9 µM; actives 31% (n = 1,600);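 active means inhibition above the mean of all tested compounds plus 3 SD, cutoff set per campaign, cut at about 36% in these data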
# FID counter trip: compounds displacing fluorescent DNA intercalator, artefact control for HCV NS3 helicase inhibitor project, biochemical, FID fluorescence, triplicate; shares compounds with HCV NS3 hel inh; DNA fluorescent intercalator displacement; inhibition, % at 7.9 µM; actives 4% (n = 1,600); in the data active means inhibition above about 37%;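 further: 0% = vehicle and 100% = reference compound; higher means more displacement of ethidium bromide from the DNA hairpin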
# DNA FID DR: compounds displacing fluorescent intercalator from DNA, dose response, counter-screen for HCV NS3 helicase inhibitor project, biochemical, fluorescence | shares compounds with HCV NS3 hel inh | fluorescent intercalator displacement from DNA | IC50, µM | 120 tested, under 10 active; call rule not given here
# * = called active by the depositor; ? = inconclusive; nt = no result shown.
SMILES,core dimer inh,IMP-1 inh,VIM-2 inhibitor,PHOSPHO1 block,HCV NS3 hel inh,UBC9 SUMO inh,NS3 helicase cf,FID counter trip,others
Cc1cc(C)cc(NC(=O)C2CCN(S(=O)(=O)c3ccc4c(c3)NC(=O)C(C)S4)CC2)c1 (stereo unspecified),17,2,1,24,43*,-1,4,-12,
O=C(Cc1cccs1)N1CCN=C1SCc1ccc(Br)cc1,1,2,2,23,-3,6,nt,nt,
Nc1nnc(CSCc2cccc(Br)c2)s1,5,-4,-3,34,17,0,nt,nt,
CCOC(=O)N1CCN(C(=O)c2cc3c(=O)n(C)c4ccccc4c3n2C)CC1,-2,-4,4,-5,0,4,nt,nt,
COc1ccc(C)cc1N(CC(=O)O)S(=O)(=O)c1ccc(C)cc1,-10,-4,-4,1,12,17,nt,nt,
Cc1c(C(=O)O)[nH]c2c1C(=O)CC(c1ccc(C(C)(C)C)cc1)C2 (stereo unspecified),3,-2,-2,33,49*,24,29,-25,
O=C(/C=C/c1ccco1)Nc1nc(-c2ccc(F)c(F)c2)cs1,7,1,1,20,54*,9,-6,5,
COc1ccc2c(CCNC(=O)c3ccc([N+](=O)[O-])cc3)c[nH]c2c1,3,-4,-3,-17,2,-11,nt,nt,
O=C(O)Cc1ccc(N=Nc2c(O)c(C(=O)O)cc3ccccc23)cc1,-8,-4,-5,21,42*,28,64*,-7,
O=C(NCCCO)c1ccc2nc(-c3ccco3)c(-c3ccco3)nc2c1,nt,-1,-3,2,0,?,nt,nt,
Cc1sc2c(c1C)C(O)=C(C(=O)Nc1ccccc1)S(=O)(=O)N2C,-2,4.6*,0,6,44*,-1,60*,-4,
CS(=O)(=O)N1N=C(c2ccco2)CC1c1ccccc1Cl (stereo unspecified),7,-3,-2,24,36*,13,-19,-9,
O=[N+]([O-])c1cc(Cc2ccccc2)cc(C=Nc2ccc(N3CCOCC3)cc2)c1O,-7,8.8*,-4,0,50*,-6,55*,23,DNA FID DR=>79
CCCCNC(=O)[C@H]1C[C@H]1[C@@H](O)[C@H](CO)NC(=O)[C@H](CC(C)C)NC(=O)OC(C)(C)C,-12,-2,-1,-7,36*,9,5,-36,
O=C(NCCCNC(=O)c1cccnc1)c1ccc(Cl)cc1,-5,-3,-3,-36,3,-6,nt,nt,
COc1ccc(N/C=C(\C#N)S(=O)(=O)c2ccc(Cl)cc2)c(OC)c1,12,-3,-3,28,-12,-8,nt,nt,
CC(C)(C)C(=O)C[n+]1ccc(C(N)=O)cc1,-8,2,0,-1,47*,-17,-1,2,
CNC(=O)COc1ccc(-c2nn(C)c(=O)c3ccccc23)cc1,-3,1,5,8,-3,11,nt,nt,
CC(C)N1CCN(C(=O)c2ccc([N+](=O)[O-])cc2)CC1,3,nt,nt,nt,nt,nt,nt,nt,
COc1cc(/C=C(\C#N)C(=O)Nc2ccc(C(=O)O)cc2)ccc1OC(=O)c1cccc(F)c1,-3,0,2,39,47*,1,63*,-24,
O=C(C1=C(O)C(=O)N(c2ccccc2)C1c1ccc([N+](=O)[O-])cc1)c1cccs1 (stereo unspecified),1,-1,-1,20,15,8,nt,nt,
CCSc1ccc(-c2cccc([N+](=O)[O-])c2)nn1,3,-2,-2,-2,5,13,nt,nt,
COC(=O)c1ccccc1NC(=O)CSc1ncccn1,2,-4,-4,36,6,0,nt,nt,
CC(C)OC(=O)/C(=C/c1ccco1)c1ccccc1,2,1,0,23,61*,17,-19,-9,
COc1ccc(CCNC(=O)/C=C/c2ccco2)cc1,7,-4,-5,-7,41*,4,-22,6,
SMILES,core dimer inh,IMP-1 inh,VIM-2 inhibitor,PHOSPHO1 block,HCV NS3 hel inh,UBC9 SUMO inh,NS3 helicase cf,FID counter trip,others
Cn1c(=S)[nH]c2sc3c(c2c1=O)CCC(C(C)(C)C)C3 (stereo unspecified),11,-1,-5,-12,43*,3,8,-13,
Cc1ccc(-c2nnc(SCC(=O)n3c4c(c5ccccc53)CCCC4)o2)cc1,-2,1,-1,-9,6,16,nt,nt,
COC(=O)Cc1ccc(NC(=O)c2ccc(Br)o2)cc1,-4,-4,-1,4,2,-2,nt,nt,
CCc1ccc(C(=O)C(C)OC(=O)C2COc3ccccc3O2)cc1 (stereo unspecified),2,-2,-3,-2,45*,-20,5,-18,
C[C@@H](CSc1ccccc1)CN1CC[C@H](O)CCC1=O,-6,-1,-3,10,44*,6,-4,12,
CCCn1c(C(C)Nc2nc(-c3ccc(Cl)c([N+](=O)[O-])c3)cs2)nc2cc(Cl)c(N3CCCCC3)cc21 (stereo unspecified),30,-2,-3,15,92*,4,-15,6,
COc1cc(/C=C2/C(=O)NN(c3cccc(C)c3)C2=O)ccc1OC(=O)c1ccco1,5,-3,-4,14,40*,3,33,3,
O=C(N/N=C/c1ccc[nH]1)c1cc2ccccc2cc1O,1,-1,-1,9,41*,-7,-14,5,
O=C(O)CN1C(=O)/C(=C/c2cccc(Cl)c2)Oc2ccccc21,-7,-2,-2,27,54*,29,59*,-14,
COCCNC(=O)c1ccc2c(Cl)c3c(nc2c1)CCC3,-10,-3,3,50,6,8,nt,nt,
COc1ccc(NC(=S)N2CCN(S(=O)(=O)c3ccccc3)CC2)cc1,nt,-2,0,23,0,4,nt,nt,
CCc1ccc2nc3c(c(C(=O)O)c2c1)CCC3,-2,-3,-1,16,5,16,nt,nt,

# Assay outcomes as filed in PubChem.
